Rows were chosen to be rich in hits. Some 2.9% of all compounds tested hit in one or more screens of this group.
MEKK3 PB1 HTS = raises or lowers MEK5 binding to the human MEKK3 PB1 domain; bead-based flow cytometry, Alexa488-MEK5 binding to MEKK3; actives lie on both sides; 0 = blocked by unlabeled MEK5, 100 = vehicle; binding response (% of control), % at 10 µM; 290,000 tested, 1.4% active; AID 1529;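 active means binding response more than 3 SD above or below the average of its plate-row segment, actives on both sides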;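 further: Alexa488 bead fluorescence after subtracting the streptavidin-only scavenger bead signal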
Dynein transport = blocks dynein driven cargo transport along microtubules; 3617.4 mouse cells, GR-EGFP nuclear translocation imaging; test concentration mostly 20 µM; stimulated with dexamethasone, 1 µM; stronger effect = lower value; z-score, hits read low; 220,000 tested, 0.47% active; AID 1381;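 active means plate z-score of nuclear minus cytoplasmic receptor signal below a set negative limit, without overly bright fluorescence or cell loss, cut at about -3.5 in these data, passing the limit was not always enough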;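 further: z-score of nuclear minus cytoplasmic ring GR-EGFP intensity difference per well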
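Also added: dexamethasone, 1.0 µM final. Medium: tet-free, stripped-serum medium. Detection: fixed, Hoechst-stained cells imaged at 10x for EGFP. Read-out: nuclear-to-cytoplasmic GR-EGFP distribution per well. Times: induction 48 h, compound 1 h, agonist 30 min.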
ATG4B inh = ATG4B (human) cysteine protease inhibition; ATG4B cleavage of LC3-PLA2, NBD-HPC fluorescence, 1 h; 340,000 tested, 0.51% active; Q9Y4P1; inhibition, % at 8.33 µM; in the data active means inhibition above about 40%
Target sequence (Q9Y4P1 whole entry, looked up): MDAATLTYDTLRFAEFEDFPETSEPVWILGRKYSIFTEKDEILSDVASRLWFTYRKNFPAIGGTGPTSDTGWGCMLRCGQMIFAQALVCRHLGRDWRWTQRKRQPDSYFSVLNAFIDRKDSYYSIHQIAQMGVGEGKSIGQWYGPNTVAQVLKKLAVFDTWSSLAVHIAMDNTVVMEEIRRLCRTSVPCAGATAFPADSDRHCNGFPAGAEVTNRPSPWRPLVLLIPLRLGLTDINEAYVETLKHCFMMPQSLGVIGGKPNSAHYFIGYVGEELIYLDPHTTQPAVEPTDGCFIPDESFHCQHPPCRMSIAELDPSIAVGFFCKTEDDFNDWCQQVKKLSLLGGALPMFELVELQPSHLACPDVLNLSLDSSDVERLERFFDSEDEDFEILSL
B2AR ag = activates human beta-2 adrenergic receptor causing internalization; P07550; Am2.2-beta2AR cells, FAP receptor internalization, flow cytometry; response, % (test concentration not listed); 340,000 tested, 0.43% active; AID 504454;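 active means response above a set limit, near 3 SD of response in nonfluorescent compounds, cut at about 42% in these data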
MEKK2wt PB1 HTS = raises or lowers MEK5 binding to wildtype human MEKK2 PB1 domain | 290,000 tested, 1.1% active | Q9Y2U5 | binding response (% of control), % at 10 µM | bead flow cytometry, Alexa488-MEK5 binding to MEKK2 WT; actives lie on both sides; in the data active means binding response below about 67% or above about 130%
MEKK2 mut-MEK5 = signal of MEK5 binding to mutant human MEKK2 PB1 domain; 290,000 tested, 0.35% active; bead flow cytometry, Alexa488-MEK5 binding to MEKK2 mutant; percent response, % at 10 µM; in the data active means percent response above about 24%, passing the limit was not always enough
MEKK2wt confirm = raises or lowers MEK5 binding to wildtype human MEKK2, retest | bead flow cytometry, Alexa488-MEK5 binding to MEKK2 WT; actives lie on both sides | AID 1892 | binding response (% of control), % at 10 µM | 5,900 tested, 2.4% active | shares compounds with MEKK3 PB1 HTS; in the data active means binding response below about 16% or above about 210%; inactive means in between
MEKK2mut-MEK5 = signal of MEK5 binding to mutant human MEKK2, retest; shares compounds with MEKK3 PB1 HTS; bead flow cytometry, Alexa488-MEK5 binding to MEKK2 mutant; percent response, % at 10 µM; 5,900 tested, 2% active; AID 1893; in the data active means percent response mostly above about 71%, no sharp cut-off; inactive means mostly below about 38%;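 further: higher means compound restores mutant binding toward wildtype level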
MEKK3-MEK5 inh = MEKK3-MEK5 PB1 inhibition, single concentration confirmation | 5,900 tested, 1.8% active | bead flow cytometry, Alexa488-MEK5 binding to MEKK3; stronger effect = lower value | AID 1894 | shares compounds with MEKK3 PB1 HTS | binding response (% of control), % at 10 µM;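 active means binding response below 72% of control, or above a set upper limit, though filed actives all read lower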;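 further: 100% = DMSO only wells and 0% = binding blocked by excess unlabeled MEK5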
* marks the source's active call; other numbers are inactive results; . = not tested or not shown; [ ] = another dose, or the depositor's remark.

SMILES	MEKK3 PB1 HTS	Dynein transport	ATG4B inh	B2AR ag	MEKK2wt PB1 HTS	MEKK2 mut-MEK5	MEKK2wt confirm	MEKK2mut-MEK5	MEKK3-MEK5 inh
Cc1ccc(C(=O)NCC#N)cc1	101	0.16	-7	-1	96	-7	.	.	.
Cc1ccc(S(=O)(=O)Oc2ccccc2/C=N/N=C(N)N)cc1	115	-0.14	4	2	149*	19	118	14	102
COc1ccc(C2c3ccc4ccccc4c3Oc3ncn(Cc4ccco4)c(=N)c32)cc1OC (stereo not drawn)	103	-0.76	18	19	161*	34	147	33	109
CN(C)CCOC(=O)c1ccc2[nH]c3c(c2c1)CSCC3	108	-1.2	-21	-4	194*	39	102	-4	104
C=CCNC(=O)/C=C/c1cccs1	135*	1.2	0	4	112	-1	115	17	108
N#CCCn1cc(CNCc2ccccc2)c(-c2cccc([N+](=O)[O-])c2)n1	105	0.012	-3	-2	160*	23	144	21	99
COc1ccc(-c2sc3ccccc3c2-c2ccc(OCCN3CCCCC3)cc2)cc1	.	.	5	-5	.	.	.	.	.
O=C(NNC(=S)NC(=O)c1cccc([N+](=O)[O-])c1)c1ccc(Br)cc1	101	.	4	-8	103	14	.	.	.
CSc1nc(C)c(Oc2ccccc2)c(=O)n1C	-1.0*[inhibitor]	-0.12	-2	0	-1.0*[inhibitor]	-21	99	3	102
CN(C(=O)COC(=O)c1ccc2ccccc2n1)C1CCS(=O)(=O)C1 (stereo not drawn)	92	-0.14	-2	-6	97	-5	.	.	.
N#CC1=C(N)Oc2cc(O)ccc2C1c1cccnc1 (stereo not drawn)	132*	-0.012	-3	-3	120	1	108	-5	102
Cc1cnc(C(=O)OCC(=O)N2C(C)CCCC2C)cn1 (stereo not drawn)	.	.	-1	-3	.	.	.	.	.
Cc1ccc(C(CNC(=O)c2ccco2)N2CCN(C)CC2)cc1 (stereo not drawn)	.	.	4	-11	.	.	.	.	.
O=C(/C=C\c1cn(-c2ccccc2)nc1-c1ccccc1)Nc1nccs1	140*	-0.71	2	2	104	0	104	2	104
COc1ccc(P(=O)(COc2ccc([N+](=O)[O-])cc2)c2ccc(OC)cc2)cc1	66*[inhibitor]	0.18	-25	-12	101	-1	94	-3	94
CCOC(=O)C1CCN(C(=O)CCS(=O)(=O)c2ccc3c(c2)CCN3C(C)=O)CC1	126*	-0.37	-3	1	116	5	102	2	101
CC(CNC(=O)COc1ccc2c(c1)OCO2)c1ccccc1 (stereo not drawn)	.	.	-3	-9	.	.	.	.	.
COC1=C(c2ccccc2)C(=O)c2ccccc2C1=O	93	-0.2	-10	12	93	-2	.	.	.
CCN(CC)c1ccc(-n2c(C)c(C(C)=O)c(C(C)=O)c2C)cc1	98	-0.74	-16	9	98	-1	.	.	.
CCCC(=O)Nc1nc2c(C)c(Cl)ccc2s1	103	-0.72	13	-1	100	8	.	.	.
O=C(CSCc1ccccc1)N1CCN(c2ccccc2)CC1	91	-0.43	-4	3	94	-1	.	.	.
O=C(Nn1c(O)c(C=C2N=c3ccccc3=N2)sc1=S)c1ccccc1	65	-0.3	3	-5	17*[inhibitor]	-39	52	-23	91

Screening results: PubChem, several laboratories
